20 compounds from ChEMBL document CHEMBL1143990, “Design, synthesis and evaluation of antiinflammatory, analgesic and ulcerogenicity studies of novel S-substituted phenacyl-1,3,4-oxadiazole-2-thiol and Schiff bases of diclofenac acid as nonulcerogenic derivatives” (Bioorg Med Chem, 2008) can be followed below.

Each structure is given as a SMILES string.

Data set [1] relates to Rattus norvegicus. The data set can be described thus: Antiinflammatory activity against carrageenan-induced paw edema in orally dosed Wistar rat after 3 hrs relative to control. Format: functional. A digest of the protocol: (§1)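 Wistar rats of either sex, 100–120 g, fasted 24 h with water available. Compounds were suspended in 1% aqueous CMC and given orally 1 h before 0.1 mL of freshly prepared 1.0% w/v carrageenan was injected subplantar into the right hind paw. Paw volume was measured before and after carrageenan. Change in paw volume is mean ± SD versus vehicle control, by one-way ANOVA with Dunnett's test.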
(In general: In the carrageenan paw model, swelling and tenderness develop within hours.)

The subject of data set [2] is Rattus norvegicus. Briefly: Antiinflammatory activity against carrageenan-induced paw edema in orally dosed Wistar rat after 1 hr relative to control. It counts as functional. Put shortly: as §1
Data set [3] relates to Rattus norvegicus. Briefly: Antiinflammatory activity against carrageenan-induced paw edema in orally dosed Wistar rat after 2 hrs relative to control. Format: functional. Put shortly: as §1
In data set [4] the test system is Rattus norvegicus. Briefly: Gastric-ulcerogenic effect in Wistar rat at 30 mg/kg, po. It counts as ADME, organism-based. The note with it: in vivo. Also on record: dose 30 mg/kg, route oral. A digest of the protocol:
(§2)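 Wistar rats of either sex (100–120 g), kept at 25 °C and 50% relative humidity on a 12 h light/dark cycle, fasted 24 h with water ad libitum. Compounds were suspended in 1% aqueous CMC and given orally; controls received vehicle. Ulceration was induced in a stress model with added cold stress. Gastric mucosa was scored, with severity index = treated mean score minus control mean. Ratio of ulcerated animals recorded. Mean ± SEM; one-way ANOVA with Dunnett's test. Tissue examined after H&E staining.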

Data set [5] deals with Rattus norvegicus. Briefly: Gastric-ulcerogenic effect in Wistar rat at 50 mg/kg, po. As to conditions: in vivo. Set-up: dose 50 mg/kg, route oral. Format: ADME, organism-based. Put shortly:
as §2

The subject of data set [6] is Rattus norvegicus. Briefly: Gastric-ulcerogenic effect in Wistar rat at 10 mg/kg, po. It counts as ADME, organism-based. Set-up: dose 10 mg/kg, route oral. The note with it: in vivo. Put shortly:
as §2

In another data set the test system is Mus musculus. Briefly: Analgesic activity against acetic acid-induced writhing in Swiss Albino mouse at 10 mg/kg, po after 25 mins relative to control. Format: functional. Put shortly: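 Mice given compounds orally at 10 mg/kg, suspended in 1% aqueous sodium carboxymethyl cellulose. Vehicle-only controls were run. Acetic acid was used to induce writhing. Writhes were counted over 25 min after treatment and reported as mean ± SEM. Percent inhibition was calculated versus the vehicle control.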

The test system of data set [7] is Rattus norvegicus. The data set can be described thus: Induction of gastric ulcer in orally dosed Wistar rat assessed as stomach mucosal damage. It counts as organism-based. As to conditions: in vivo, po. Put shortly:
as §2

For `Cc1ccc(/C=N/NC(=O)Cc2ccccc2Nc2c(Cl)cccc2Cl)cc1`, the figures for the Inhibition in the data set on Rattus norvegicus [1], with Rattus norvegicus [2] and with Rattus norvegicus [3] were 68.62%, 20.99% and 43.09%, respectively.
Taken in the same sequence, the figures for `O=C(Cc1ccccc1Nc1c(Cl)cccc1Cl)N/N=C/c1ccccc1Cl` were 60.99%, 13.54% and 40.2%.
On to `COc1ccc(/C=N/NC(=O)Cc2ccccc2Nc2c(Cl)cccc2Cl)cc1`, for which the Activity result in the data set with Rattus norvegicus [4], in the data set with Rattus norvegicus [5], with Rattus norvegicus [6] and in the data set on Rattus norvegicus [7] was “Non-toxic” throughout. For the same compound, the Inhibition amounted to 73.36% in the data set with Rattus norvegicus [1], 27.21% in the data set on Rattus norvegicus [2] and 51.88% in the data set on Rattus norvegicus [3]. 10 mg/kg produced 53.9% inhibition in vivo in the data set with Mus musculus.
On to `COc1cc(/C=N/NC(=O)Cc2ccccc2Nc2c(Cl)cccc2Cl)cc(OC)c1OC`, for which the results for the Inhibition with Rattus norvegicus [1], in the data set on Rattus norvegicus [2] and in the data set with Rattus norvegicus [3] were 71.93%, 29.11% and 50.97%, respectively.
Regarding `O=C(CSc1nnc(Cc2ccccc2Nc2c(Cl)cccc2Cl)o1)c1ccc(O)cc1`, the figures for the Inhibition with Rattus norvegicus [1], in the data set on Rattus norvegicus [2] and in the data set with Rattus norvegicus [3] were 71.99%, 31.55% and 48.91%, respectively. The inhibition in vivo at 10 mg/kg in the data set with Mus musculus came to 68.2%.
As to `COc1cccc(C(=O)CSc2nnc(Cc3ccccc3Nc3c(Cl)cccc3Cl)o2)c1`, the Activity result with Rattus norvegicus [4], in the data set on Rattus norvegicus [5], in the data set on Rattus norvegicus [6] and in the data set on Rattus norvegicus [7] was “Non-toxic” each time. Moreover, the Inhibition came out at 74.23% with Rattus norvegicus [1], 23.8% in the data set on Rattus norvegicus [2] and 52.09% with Rattus norvegicus [3]. In addition, the inhibition in vivo at 10 mg/kg in the data set with Mus musculus turned out to be 66.9%.
Regarding `O=C(Cc1ccccc1Nc1c(Cl)cccc1Cl)N/N=C/c1ccc(Br)cc1`, the Activity result with Rattus norvegicus [4], in the data set on Rattus norvegicus [5], with Rattus norvegicus [6] and in the data set with Rattus norvegicus [7] was “Non-toxic” throughout. Moreover, the Inhibition with Rattus norvegicus [1] turned out to be 80.07%; in the data set with Rattus norvegicus [2], 30.53%; in the data set with Rattus norvegicus [3], 51.72%. The compound further had an inhibition in vivo at 10 mg/kg with Mus musculus of 68.7%.
As for `O=C(CSc1nnc(Cc2ccccc2Nc2c(Cl)cccc2Cl)o1)c1ccc([N+](=O)[O-])cc1`, the values for the Inhibition in the data set with Rattus norvegicus [1], in the data set on Rattus norvegicus [2] and with Rattus norvegicus [3] were 67.19%, 20.99% and 45.64%, respectively.
Turning to `O=C(Cc1ccccc1Nc1c(Cl)cccc1Cl)N/N=C/c1ccccc1O`, the Activity result in the data set with Rattus norvegicus [4], with Rattus norvegicus [5], in the data set with Rattus norvegicus [6] and in the data set on Rattus norvegicus [7] was “Non-toxic” throughout. Further, the values for the Inhibition in the data set with Rattus norvegicus [1], in the data set with Rattus norvegicus [2] and in the data set on Rattus norvegicus [3] were 72.88%, 31.38% and 46.96%, respectively. Moreover, the inhibition in vivo at 10 mg/kg in the data set with Mus musculus was 60.5%.
With `O=C(Cc1ccccc1Nc1c(Cl)cccc1Cl)N/N=C/C=C/c1ccccc1`, the Inhibition in the data set with Rattus norvegicus [1] is given as 72.76%; with Rattus norvegicus [2], 32.28%; in the data set on Rattus norvegicus [3] it was 48.81%. In the data set on Mus musculus, this compound gave an inhibition in vivo at 10 mg/kg of 45.3%.
On to `O=C(CSc1nnc(Cc2ccccc2Nc2c(Cl)cccc2Cl)o1)c1cccc(O)c1`, for which the figures for the Inhibition with Rattus norvegicus [1], in the data set with Rattus norvegicus [2] and in the data set on Rattus norvegicus [3] were 69.89%, 17.94% and 44.53%, respectively.
For `O=C(CSc1nnc(Cc2ccccc2Nc2c(Cl)cccc2Cl)o1)c1cccc([N+](=O)[O-])c1`, the Inhibition with Rattus norvegicus [1] is 60.39%; in the data set with Rattus norvegicus [2], 28.34%; in the data set with Rattus norvegicus [3] it was 49.47%.
Take `O=C(CSc1nnc(Cc2ccccc2Nc2c(Cl)cccc2Cl)o1)c1ccc(Br)cc1`: the Inhibition amounted to 71.05% with Rattus norvegicus [1], 26.02% in the data set on Rattus norvegicus [2] and 45.16% in the data set with Rattus norvegicus [3]. Besides, the inhibition in vivo at 10 mg/kg with Mus musculus stood at 55%.
With `O=C(Cc1ccccc1Nc1c(Cl)cccc1Cl)N/N=C/c1ccc(F)cc1`, the results for the Inhibition with Rattus norvegicus [1], in the data set with Rattus norvegicus [2] and in the data set on Rattus norvegicus [3] were 60.34%, 16.64% and 41.35%, respectively.
For the compound `COc1ccc(C(=O)CSc2nnc(Cc3ccccc3Nc3c(Cl)cccc3Cl)o2)cc1OC`, the Activity entry in the data set with Rattus norvegicus [4], in the data set with Rattus norvegicus [5], in the data set with Rattus norvegicus [6] and in the data set with Rattus norvegicus [7] was “Non-toxic” each time. In addition, the Inhibition in the data set on Rattus norvegicus [1] is on record as 72.63%; with Rattus norvegicus [2] it was 23.43%; in the data set with Rattus norvegicus [3], 48.63%. For the same compound, in the data set on Mus musculus, testing at 10 mg/kg gave an inhibition in vivo of 51.4%.
In the case of `CN(C)c1ccc(/C=N/NC(=O)Cc2ccccc2Nc2c(Cl)cccc2Cl)cc1`, the Inhibition with Rattus norvegicus [1] is given as 69.39%; in the data set with Rattus norvegicus [2], 28.2%; in the data set with Rattus norvegicus [3] it was 48.75%.
`O=C(Cc1ccccc1Nc1c(Cl)cccc1Cl)N/N=C/c1cccc([N+](=O)[O-])c1`: the Inhibition worked out at 69.79% in the data set with Rattus norvegicus [1], 20.87% in the data set on Rattus norvegicus [2] and 47.02% in the data set with Rattus norvegicus [3].
As for `O=C(Cc1ccccc1Nc1c(Cl)cccc1Cl)N/N=C/c1ccc(O)cc1`, the Inhibition with Rattus norvegicus [1] came to 70.94%; in the data set on Rattus norvegicus [2], 16.28%; with Rattus norvegicus [3], 38.14%.
Regarding `O=C(CSc1nnc(Cc2ccccc2Nc2c(Cl)cccc2Cl)o1)c1ccc(Cl)c(Cl)c1`, the Inhibition in the data set on Rattus norvegicus [1] is recorded as 60.39%; in the data set on Rattus norvegicus [2], 30.46%; in the data set on Rattus norvegicus [3], 52.26%.
Regarding `O=C([O-])Cc1ccccc1Nc1c(Cl)cccc1Cl.[Na+]` [DICLOFENAC SODIUM], the values for the UI in the data set on Rattus norvegicus [4] and in the data set on Rattus norvegicus [6] were 2.1 and 1.8, respectively. Further, the Inhibition stood at 71.3% with Rattus norvegicus [1], 28.69% with Rattus norvegicus [2] and 48.99% in the data set with Rattus norvegicus [3]. Besides, the inhibition in vivo at 10 mg/kg with Mus musculus amounted to 64.7%.

A word on the Inhibition: it is how much of the control response was suppressed. The term inhibition in vivo denotes the share of the control response that was lost under treatment. Low readings indicate a weak effect, high ones a strong effect.
